# Laboratory results taken from the array DNA melting data of Ke et al. (doi:10.1101/2024.01.08.574731).
# Tests used:
# [1] = folding enthalpy; higher = less favourable; fluorescence melt of hairpins on a sequencing array, two-state fit; settings: sodium 0.088 M
# Procedure, shortened: (§1)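 Hairpins were imaged by Cy3 fluorescence on a sequenced MiSeq flow cell with annealed Cy3 and quencher oligos, in 50 mM Na-HEPES pH 8.0, 25 mM NaCl, in 2.5 °C steps up to 60 °C. Bootstrapped two-state fits of normalised signals gave melting temperature and folding enthalpy. Four replicates were combined by inverse variance, and fitted temperatures were raised by 9.35 °C to match UV melts.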
# [2] = melting temperature; fluorescence melt of hairpins on a sequencing array, two-state fit, raised by 9.35 °C to match UV melts; settings: sodium 0.088 M
# Procedure, shortened: as §1
sequence,measurement,setting,value
GATCGGTACACCGATC ((((((....)))))),folding enthalpy,[1],-40.4 kcal/mol
same,Tm,[2],62.2 °C
GTTTATCGAAAGATAAC (((.(((....)))))),folding enthalpy,[1],-18.6 kcal/mol
same,Tm,[2],35.5 °C
GATCCCCTTCGGGATC ((((((....)))))),folding enthalpy,[1],-39.9 kcal/mol
same,Tm,[2],58.7 °C
GTACTTCGAAAGAAATAC (((.(((....))).))),folding enthalpy,[1],-17.1 kcal/mol
same,Tm,[2],29.3 °C
GGCTTCGAAAGAAAGGCC ((((((....)))..))),folding enthalpy,[1],-26 kcal/mol
same,Tm,[2],43.4 °C
GCGATGCATCGC ((((....)))),folding enthalpy,[1],-32.1 kcal/mol
same,Tm,[2],59.6 °C
GTGAATGGAAACATTTAC ((.((((....)))).)),folding enthalpy,[1],-32.9 kcal/mol
same,Tm,[2],36.5 °C
GACTGCGCGAAAGCGGTC (((..(((....)))))),folding enthalpy,[1],-11.3 kcal/mol
same,Tm,[2],48 °C
GATCTGCCGCCAGATC ((((((....)))))),folding enthalpy,[1],-31.9 kcal/mol
same,Tm,[2],51.4 °C
GGAGTGCGAAAGCAATCC (((.(((....))).))),folding enthalpy,[1],-35.7 kcal/mol
same,Tm,[2],60.1 °C
GGAATCGAAAGATTTTCC ((((((....)))..))),folding enthalpy,[1],-17.7 kcal/mol
same,Tm,[2],27.8 °C
GATGCTGAAAAGCATC ((((((....)))))),folding enthalpy,[1],-39.1 kcal/mol
same,Tm,[2],63 °C
GAGATGGCGAAAGCCCTC (((..(((....)))))),folding enthalpy,[1],-10.3 kcal/mol
same,Tm,[2],32.8 °C
GGACGCGAAAGCGTCTCC ((((((....)))..))),folding enthalpy,[1],-6.35 kcal/mol
same,Tm,[2],62.5 °C
GGACACGAAAGTGGTCC ((((((....))).))),folding enthalpy,[1],-21.6 kcal/mol
same,Tm,[2],57 °C
GCTGTGCGAAAGCAGTGC ((..(((....)))..)),folding enthalpy,[1],-15.8 kcal/mol
same,Tm,[2],46.6 °C
ATAACGAAAGTTAT (((((....))))),folding enthalpy,[1],-15.2 kcal/mol
same,Tm,[2],46.3 °C
GGTATACCGAAAGGTACC (((..(((....)))))),folding enthalpy,[1],-12.8 kcal/mol
same,Tm,[2],36.4 °C
GCCTACGGAAACGCAAGC ((.(.((....)).).)),folding enthalpy,[1],-11.9 kcal/mol
same,Tm,[2],26.9 °C
GGTGGGGGAAACCTCGCC ((.(.((....)).).)),folding enthalpy,[1],-30.8 kcal/mol
same,Tm,[2],45.6 °C
GTGTAACGAAAGTTCAC (((.(((....)))))),folding enthalpy,[1],-20 kcal/mol
same,Tm,[2],44.6 °C
GTTACACGAAAGTGGAAC (((.(((....))).))),folding enthalpy,[1],-36.7 kcal/mol
same,Tm,[2],56.7 °C
GGTTGTGCGAAAGCAACC (((..(((....)))))),folding enthalpy,[1],-19.1 kcal/mol
same,Tm,[2],42.8 °C
GGACACCGAAAGGTATCC (((.(((....))).))),folding enthalpy,[1],-30.4 kcal/mol
same,Tm,[2],47.5 °C
GGTCGCGAAAGCGGCACC ((((((....)))..))),folding enthalpy,[1],-9.3 kcal/mol
same,Tm,[2],52.8 °C
GTCCAGAAATGGAC (((((....))))),folding enthalpy,[1],-24.8 kcal/mol
same,Tm,[2],52.9 °C
GATCGCTGTCGCGATC ((((((....)))))),folding enthalpy,[1],-30.2 kcal/mol
same,Tm,[2],68.4 °C
GATCCGATCTCGGATC ((((((....)))))),folding enthalpy,[1],-40.9 kcal/mol
same,Tm,[2],62.2 °C
GCTCGGGGAAACCTGGGC ((.(.((....)).).)),folding enthalpy,[1],-18.5 kcal/mol
same,Tm,[2],45.9 °C
GGCATTGGAAACAATGTC (.(((((....))))).),folding enthalpy,[1],-31.9 kcal/mol
same,Tm,[2],48.1 °C
GCGACGTATCGC ((((....)))),folding enthalpy,[1],-14.6 kcal/mol
same,Tm,[2],50.5 °C
GATAGCGAAAGCTTATC ((((((....))).))),folding enthalpy,[1],-13.7 kcal/mol
same,Tm,[2],39 °C
GATCTTTATTAAGATC ((((((....)))))),folding enthalpy,[1],-34.2 kcal/mol
same,Tm,[2],43.5 °C
GCGGCATCCCGC ((((....)))),folding enthalpy,[1],-20.7 kcal/mol
same,Tm,[2],56.4 °C
GATCCACCGATGGATC ((((((....)))))),folding enthalpy,[1],-36.7 kcal/mol
same,Tm,[2],49.2 °C
GACCGTGGAAACATGGTC ((((.((....)).)))),folding enthalpy,[1],-43.2 kcal/mol
same,Tm,[2],54.2 °C
GCATCGCGAAAGCGTTGC (((.(((....))).))),folding enthalpy,[1],-44.2 kcal/mol
same,Tm,[2],58.5 °C
GCGTCTCTACGC ((((....)))),folding enthalpy,[1],-24.4 kcal/mol
same,Tm,[2],52.9 °C
GCTCAATCGAAAGATAGC (((..(((....)))))),folding enthalpy,[1],-11.6 kcal/mol
same,Tm,[2],31.9 °C
GACGAACGAAAGTTGGTC (((.(((....))).))),folding enthalpy,[1],-36.7 kcal/mol
same,Tm,[2],48.8 °C
GATCATGATTATGATC ((((((....)))))),folding enthalpy,[1],-29.5 kcal/mol
same,Tm,[2],47.5 °C
GCTGGCGCGAAAGCGAGC (((..(((....)))))),folding enthalpy,[1],-9.37 kcal/mol
same,Tm,[2],55.6 °C
GCCTGATCGAAAGATGGC (((..(((....)))))),folding enthalpy,[1],-25.2 kcal/mol
same,Tm,[2],41.9 °C
GTAGTCGAAAGACCTTAC ((((((....)))..))),folding enthalpy,[1],-14.1 kcal/mol
same,Tm,[2],29.4 °C
CTATGGAAACATAG (((((....))))),folding enthalpy,[1],-15.7 kcal/mol
same,Tm,[2],36.9 °C
GATCAAGGACTTGATC ((((((....)))))),folding enthalpy,[1],-40 kcal/mol
same,Tm,[2],50.7 °C
